The record followed here is ChEMBL document CHEMBL3585325, “Discovery of (1R,2S)-2-{[(2,4-Dimethylpyrimidin-5-yl)oxy]methyl}-2-(3-fluorophenyl)-N-(5-fluoropyridin-2-yl)cyclopropanecarboxamide (E2006): A Potent and Efficacious Oral Orexin Receptor Antagonist” (J Med Chem, 2015).

In brackets after ≈: the same amount, converted by molar mass.

Series [1] deals with T1, Cytochrome P450 2C8 (Homo sapiens, UniProt P10632).
T1 sequence (P10632 whole entry): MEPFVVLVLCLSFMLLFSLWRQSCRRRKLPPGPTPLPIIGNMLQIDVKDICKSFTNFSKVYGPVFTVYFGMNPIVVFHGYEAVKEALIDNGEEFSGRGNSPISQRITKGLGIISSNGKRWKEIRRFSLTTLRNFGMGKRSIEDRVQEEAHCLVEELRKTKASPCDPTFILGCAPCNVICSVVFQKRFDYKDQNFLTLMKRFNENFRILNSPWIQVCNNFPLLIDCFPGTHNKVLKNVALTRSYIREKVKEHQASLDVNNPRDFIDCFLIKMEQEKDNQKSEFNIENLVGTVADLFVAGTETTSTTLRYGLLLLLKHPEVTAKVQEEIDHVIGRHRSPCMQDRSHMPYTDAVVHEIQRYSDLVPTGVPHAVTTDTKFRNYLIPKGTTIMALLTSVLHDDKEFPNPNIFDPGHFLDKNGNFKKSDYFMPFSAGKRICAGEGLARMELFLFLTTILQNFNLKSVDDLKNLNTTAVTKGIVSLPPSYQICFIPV
The series can be described thus: Inhibition of CYP2C8 in human liver microsomes using rosiglitazone as susbtrate incubated for 30 mins prior to substrate addition for 10 mins by LC-MS/MS analysis. It is filed as ADME. (Microsomes from liver hold many membrane-bound enzymes, among them those of drug oxidation.)

A short description of series [2]: Metabolic stability in human liver microsomes assessed as residual ratio at 0.3 uM after 15 mins by LC-MS analysis. It is filed as ADME. The settings on record: read-out: Stability. Summed up: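 Human liver microsomes (0.2 mg/mL) incubated with test compound at 0.3 μM in 0.1% DMSO for 15 min at 37 °C, with and without an NADPH-generating system. Reaction stopped with acetonitrile/methanol (7:3) containing internal standard. Parent compound quantified by LC−MS. Value is the residual ratio in the presence versus absence of NADPH.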

Series [3] concerns the target T2, Orexin receptor type 2 (Homo sapiens, UniProt O43614).
T2 sequence (O43614 whole entry): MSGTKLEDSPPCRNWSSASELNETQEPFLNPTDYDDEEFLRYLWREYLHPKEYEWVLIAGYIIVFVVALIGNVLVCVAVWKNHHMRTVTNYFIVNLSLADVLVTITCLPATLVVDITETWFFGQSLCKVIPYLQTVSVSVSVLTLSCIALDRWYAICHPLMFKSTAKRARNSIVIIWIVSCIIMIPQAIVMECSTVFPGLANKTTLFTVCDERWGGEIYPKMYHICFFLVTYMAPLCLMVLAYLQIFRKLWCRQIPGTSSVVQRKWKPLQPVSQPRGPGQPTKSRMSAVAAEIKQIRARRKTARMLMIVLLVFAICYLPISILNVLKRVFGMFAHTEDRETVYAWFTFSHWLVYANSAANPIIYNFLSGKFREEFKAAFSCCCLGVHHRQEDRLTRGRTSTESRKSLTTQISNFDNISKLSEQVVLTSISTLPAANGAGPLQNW
Briefly: Binding affinity to human OX2R by radioligand displacement binding assay. A general note: In a radioligand displacement assay an active substance lowers the binding of a labelled ligand.

Series [4] addresses CYP3A (Homo sapiens, UniProt P08684+P20815+P24462+Q9HB55). The series can be described thus: Time dependent inhibition of CYP3A in human liver microsomes assessed as enzyme activity using midazolam as substrate at 10 uM incubated for 30 mins prior to substrate addition for 10 mins by LC-MS/MS analysis. It is filed as ADME. Details: scale not given: the % may be the effect or the level left. The settings on record: probe midazolam, read-out: Activity. The gist of the method:
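Test compound at 10 μM preincubated 30 min at 37 °C with human liver microsomes (0.2 mg/mL), with or without an NADPH-generating system. Mixture then diluted 10-fold into a marker-substrate cocktail plus NADPH system and incubated 10 min at 37 °C. Midazolam served as the CYP3A probe. Metabolites measured by LC−MS/MS. Result is the residual activity with NADPH relative to without, as % of control.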

Series [5] addresses Cytochrome P450 2C19 (Homo sapiens, UniProt P33261). The series can be described thus: Inhibition of CYP2C19 in human liver microsomes using S-mephenytoin as susbtrate incubated for 30 mins prior to substrate addition for 10 mins by LC-MS/MS analysis. It is filed as ADME.
Series [6] has as its target T3, Cytochrome P450 1A2 (Homo sapiens, UniProt P05177).
T3 sequence (P05177 whole entry): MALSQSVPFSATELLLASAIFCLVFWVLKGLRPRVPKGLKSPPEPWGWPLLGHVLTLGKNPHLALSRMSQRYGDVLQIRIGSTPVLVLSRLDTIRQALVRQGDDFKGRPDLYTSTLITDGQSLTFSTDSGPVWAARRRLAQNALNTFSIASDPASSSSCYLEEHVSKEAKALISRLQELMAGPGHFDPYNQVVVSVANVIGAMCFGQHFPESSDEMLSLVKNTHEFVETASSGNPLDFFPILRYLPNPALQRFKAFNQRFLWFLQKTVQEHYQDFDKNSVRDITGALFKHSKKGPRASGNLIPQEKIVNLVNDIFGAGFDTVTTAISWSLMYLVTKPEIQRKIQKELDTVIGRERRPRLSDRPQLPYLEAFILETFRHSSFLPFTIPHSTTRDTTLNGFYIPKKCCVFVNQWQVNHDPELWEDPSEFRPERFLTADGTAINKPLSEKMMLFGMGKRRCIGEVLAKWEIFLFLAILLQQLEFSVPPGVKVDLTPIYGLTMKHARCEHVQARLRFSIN
Briefly: Inhibition of CYP1A2 in human liver microsomes using phenacetin as susbtrate incubated for 30 mins prior to substrate addition for 10 mins by LC-MS/MS analysis. It is filed as ADME.

Series [7] can be described thus: Activity at P-gp (unknown origin) assessed as corrected flux ratio. It is filed as ADME. The settings on record: human. The gist of the method: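 Reported as corrected flux ratio, i.e. the MDR1 flux ratio divided by the PK1 flux ratio.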
Series [8] concerns the target T4, Orexin/Hypocretin receptor type 1 (Homo sapiens, UniProt O43613).
T4 sequence (O43613 whole entry): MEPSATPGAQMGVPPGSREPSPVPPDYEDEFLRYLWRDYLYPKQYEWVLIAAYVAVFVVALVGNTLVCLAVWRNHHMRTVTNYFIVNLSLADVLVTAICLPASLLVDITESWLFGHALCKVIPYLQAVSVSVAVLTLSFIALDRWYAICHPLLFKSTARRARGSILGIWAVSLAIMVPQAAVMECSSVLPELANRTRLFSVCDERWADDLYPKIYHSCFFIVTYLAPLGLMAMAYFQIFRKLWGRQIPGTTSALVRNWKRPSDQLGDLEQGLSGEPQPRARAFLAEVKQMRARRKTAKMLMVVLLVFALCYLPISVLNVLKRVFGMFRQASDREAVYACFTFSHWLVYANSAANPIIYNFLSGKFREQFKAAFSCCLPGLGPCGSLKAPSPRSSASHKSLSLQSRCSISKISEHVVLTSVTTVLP
Briefly: Binding affinity to human OX1R by radioligand displacement binding assay. Summed up: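 Ki values come from single experiments run in triplicate.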

Series [9] can be described thus: Aqueous solubility of the compound in Dulbecco's phosphate buffered saline at pH 7.4 by DMSO solution precipitation method. It is filed as physicochemical. The gist of the method: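 Solubility in Dulbecco's PBS at pH 7.4, measured at room temperature by precipitation from a DMSO solution.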
Series [10] has as its target Cytochrome P450 2D6 (Homo sapiens, UniProt P10635). Briefly: Inhibition of CYP2D6 in human liver microsomes using bufuralol as susbtrate incubated for 30 mins prior to substrate addition for 10 mins by LC-MS/MS analysis. It is filed as ADME.
Series [11] deals with Cytochrome P450 2C9 (Homo sapiens, UniProt P11712). Briefly: Inhibition of CYP2C9 in human liver microsomes using tolbutamide as susbtrate incubated for 30 mins prior to substrate addition for 10 mins by LC-MS/MS analysis. It is filed as ADME.
Series [12] can be described thus: Aqueous solubility of the compound in Japanese Pharmacopoeia 1st fluid at pH 1.2 by DMSO solution precipitation method. It is filed as physicochemical. Summed up: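 Solubility in Japanese Pharmacopoeia 1st fluid (aqueous HCl containing 34 mM NaCl), pH 1.2, measured at room temperature by precipitation from a DMSO solution.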

Cytochrome P450 2C9, sequence (P11712 whole entry): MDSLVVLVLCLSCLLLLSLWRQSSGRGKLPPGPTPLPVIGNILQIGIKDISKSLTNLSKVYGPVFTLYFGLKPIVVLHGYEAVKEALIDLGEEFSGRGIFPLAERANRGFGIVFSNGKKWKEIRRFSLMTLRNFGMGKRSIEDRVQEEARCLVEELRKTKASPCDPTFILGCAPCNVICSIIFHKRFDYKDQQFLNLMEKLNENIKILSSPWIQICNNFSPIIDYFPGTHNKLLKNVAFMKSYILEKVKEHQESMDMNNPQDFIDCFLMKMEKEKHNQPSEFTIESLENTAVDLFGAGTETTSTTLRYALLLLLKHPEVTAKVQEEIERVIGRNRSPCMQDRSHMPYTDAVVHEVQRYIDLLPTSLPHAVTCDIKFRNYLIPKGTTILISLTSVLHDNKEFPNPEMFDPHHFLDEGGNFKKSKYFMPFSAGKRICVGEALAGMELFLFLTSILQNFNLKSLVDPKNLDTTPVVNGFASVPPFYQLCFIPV
Cytochrome P450 2D6, sequence (P10635 whole entry): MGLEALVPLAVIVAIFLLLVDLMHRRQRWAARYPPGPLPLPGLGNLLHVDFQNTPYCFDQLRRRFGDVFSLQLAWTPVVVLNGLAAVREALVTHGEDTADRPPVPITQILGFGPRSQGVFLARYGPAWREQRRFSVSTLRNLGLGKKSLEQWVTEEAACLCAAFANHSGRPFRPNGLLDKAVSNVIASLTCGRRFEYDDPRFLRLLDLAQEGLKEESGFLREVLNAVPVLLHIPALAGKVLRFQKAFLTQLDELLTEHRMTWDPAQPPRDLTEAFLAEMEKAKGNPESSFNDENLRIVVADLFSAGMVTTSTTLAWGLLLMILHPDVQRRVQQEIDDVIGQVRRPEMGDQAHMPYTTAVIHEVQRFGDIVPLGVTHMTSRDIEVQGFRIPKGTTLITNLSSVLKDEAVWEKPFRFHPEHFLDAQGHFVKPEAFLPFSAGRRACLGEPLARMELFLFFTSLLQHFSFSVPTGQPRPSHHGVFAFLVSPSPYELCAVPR
Cytochrome P450 2C19, sequence (P33261 whole entry): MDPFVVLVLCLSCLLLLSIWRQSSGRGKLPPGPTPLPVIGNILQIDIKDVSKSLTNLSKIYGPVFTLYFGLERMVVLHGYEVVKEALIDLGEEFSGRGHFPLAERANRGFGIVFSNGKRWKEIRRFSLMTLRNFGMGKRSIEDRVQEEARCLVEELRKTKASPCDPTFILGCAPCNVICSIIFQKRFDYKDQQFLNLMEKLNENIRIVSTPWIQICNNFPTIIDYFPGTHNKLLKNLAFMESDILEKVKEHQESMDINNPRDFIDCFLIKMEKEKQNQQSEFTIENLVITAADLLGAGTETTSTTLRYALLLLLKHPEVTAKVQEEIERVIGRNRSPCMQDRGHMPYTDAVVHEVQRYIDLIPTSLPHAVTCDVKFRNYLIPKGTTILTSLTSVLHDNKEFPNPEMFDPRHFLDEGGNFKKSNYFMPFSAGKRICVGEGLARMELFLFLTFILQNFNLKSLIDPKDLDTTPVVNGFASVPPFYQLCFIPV

On to `COc1ccc(OC[C@@]2(c3ccccc3)C[C@H]2C(=O)Nc2ccc(C#N)cn2)cc1OC`, for which the IC50 is 8 µM in [1]; 8.6 µM in [5]; > 10 µM in [6]; > 10 µM in series [10]; > 10 µM in [11]. The remaining at 0.25 h, 0.3 µM in series [2] worked out at 80%. Moreover, the inhibitory constant (Ki) amounted to 0.005 µM in series [3] and 0.106 µM in series [8]. In addition, the activity at 10 min, 10 µM in series [4] was 49%. Besides, the Ratio in series [7] stood at 1. Further, the solubility (kinetic) in series [9] is 15 µM (≈ 6.44 µg/mL); in [12] it was 25 µM (≈ 10.7 µg/mL).

By IC50 is commonly meant the concentration that gives 50% inhibition. The Ki is a measure of affinity in units of concentration, obtained from inhibition or displacement. A word on the solubility (kinetic): it is solubility judged after dilution from a stock solution rather than from solid.
